An excerpt weighted towards active compounds, which were near 2.3% of everything screened.
TRPC6 activator = mouse TRPC6 channel activators, primary screen, cell-based, HEK293, membrane potential dye. Short transient receptor potential channel 6 (Mus musculus), Q61143. HEK293-TRPC6 membrane potential dye fluorescence; hits give high values. B-score at 10 µM. 310,000 tested, 0.13% active;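 active = B-score of the integrated fluorescence ratio above library mean plus 3 SD, and starting fluorescence ratio within library mean plus 5 SD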;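 note: higher score means more depolarization so channel activation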
Target sequence (Q61143 whole entry, looked up): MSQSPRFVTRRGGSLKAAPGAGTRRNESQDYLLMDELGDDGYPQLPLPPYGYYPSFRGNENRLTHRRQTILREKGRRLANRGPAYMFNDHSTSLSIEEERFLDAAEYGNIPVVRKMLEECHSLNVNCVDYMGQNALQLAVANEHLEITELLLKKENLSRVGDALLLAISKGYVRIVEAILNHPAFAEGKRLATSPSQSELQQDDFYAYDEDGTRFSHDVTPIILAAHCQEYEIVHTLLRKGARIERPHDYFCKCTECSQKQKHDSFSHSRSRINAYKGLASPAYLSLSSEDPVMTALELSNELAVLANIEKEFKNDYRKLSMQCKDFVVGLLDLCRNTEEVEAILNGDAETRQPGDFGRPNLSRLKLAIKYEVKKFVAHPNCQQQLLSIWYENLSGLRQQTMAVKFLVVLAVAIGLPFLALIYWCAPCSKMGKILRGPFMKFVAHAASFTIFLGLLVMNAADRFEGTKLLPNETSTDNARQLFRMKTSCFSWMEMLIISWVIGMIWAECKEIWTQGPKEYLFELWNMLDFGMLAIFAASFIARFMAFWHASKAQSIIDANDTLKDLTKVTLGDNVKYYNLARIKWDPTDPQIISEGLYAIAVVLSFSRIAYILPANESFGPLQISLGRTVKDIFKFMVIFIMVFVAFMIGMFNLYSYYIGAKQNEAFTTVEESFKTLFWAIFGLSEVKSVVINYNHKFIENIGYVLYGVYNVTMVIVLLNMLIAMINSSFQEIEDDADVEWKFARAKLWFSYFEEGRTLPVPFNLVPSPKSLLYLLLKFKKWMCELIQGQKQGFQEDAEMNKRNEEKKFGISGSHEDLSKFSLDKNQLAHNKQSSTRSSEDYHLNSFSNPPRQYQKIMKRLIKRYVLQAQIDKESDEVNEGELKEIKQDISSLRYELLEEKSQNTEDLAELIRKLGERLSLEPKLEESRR
TRPC6 inh = mouse TRPC6 channel inhibitors, primary screen, cell-based, HEK293, membrane potential dye; 310,000 tested, 1.1% active; ACh-evoked depolarization; hits give low values; AID 2553, 2010; B-score at 10 µM; Short transient receptor potential channel 6 (Mus musculus), Q61143;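 active = B-score under library mean minus 3 SD, initial fluorescence not abnormally high, positive integrated signal ratio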;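 note: B-score derived from integrated fluorescence ratio over the kinetic read; more negative B-score means stronger inhibition of depolarization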
TRPC4 block = inhibitors of mouse TRPC4 channel, primary screen, Fluo4 calcium, HEK293 TRPC4beta/mu-opioid cells; Short transient receptor potential channel 4 (Mus musculus), Q9QUQ5; DAMGO-evoked Fluo4 calcium flux; hits give low values; B-score at 10 µM; 300,000 tested, 0.39% active; AID 2247, 2010;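 active = B-score over 3 SD under the library average, no early fluorescence shift, positive overall ratio signal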
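Assay system: HEK293 cells with stable TRPC4beta plus mu-opioid receptor expression; Probe or stimulus: DAMGO in two steps, submaximal then maximal; Dosing: single-point compound dosing; Measured by: Fluo4 calcium-dye fluorescence, kinetic read; Read-out basis: B score from integrated Fluo4 fluorescence ratio.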
TRPC4 potent = positive allosteric modulators of TRPC4, primary screen, cell-based, mouse TRPC4beta, HEK293 mu-opioid, Fluo-4 calcium; Short transient receptor potential channel 4 (Mus musculus), Q9QUQ5; DAMGO EC20, Fluo-4 Ca2+ flux; hits give high values; B-score at 10 µM; 310,000 tested, 0.42% active; AID 2227, 2009;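 active = B-score of calcium response area above 5 SD of library B-scores, with initial fluorescence ratio within 5 SD of library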;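 note: B-score of integrated fluorescence ratio over time as area under calcium response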
TRPC4 agonist = activators of mouse TRPC4 channel, primary screen, Fluo4 calcium, HEK293 TRPC4beta/mu-opioid cells; Short transient receptor potential channel 4 (Mus musculus), Q9QUQ5; Fluo4 calcium fluorescence; hits give high values; B-score at 10 µM; 310,000 tested, 0.49% active; AID 2237, 2010;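 active = B-score above 5 SD of library B-scores, and initial fluorescence ratio not above library mean plus 5 SD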;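 note: positive B-score marks a calcium rise read as TRPC4 activation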
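Material: HEK293 stable line with TRPC4beta plus mu-opioid receptor; technique: Fluo4 calcium-sensitive dye fluorescence, kinetic, 1 Hz baseline; timing: Fluo4 dye loading 45 min at room temperature, 110 s recording; controls: assay buffer as low control, maximal DAMGO as high control; read-out: integrated baseline-normalised fluorescence ratio, converted to per-well B score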
TRPC4 spec 2 = second check of whether TRPC6 inhibitors also affect mouse TRPC4 | shares compounds with TRPC6 inh | HEK293 TRPC4/MOR, membrane potential dye fluorescence; channel activated by saturating DAMGO dose | inhibition, % at 10 µM | 920 tested, 42% active;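 active = compounds whose fluorescence signal differed from control wells by over 3 SD, either direction, in both duplicate plates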
TRPC4 spec = mouse TRPC4 modulation by TRPC6 hits, confirmation, selectivity assay for TRPC6 inhibitor project, cell-based, HEK293 TRPC4/mu-opioid, membrane potential dye; membrane potential fluorescence; activity change, negative = inhibition, % at 10 µM; AID 2777, 2010; shares compounds with TRPC6 inh; 920 tested, 61% active;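 active = rise or fall in signal beyond 3 SD of buffer-only wells in both replicate plates, either sign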;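 note: integrated kinetic ratio of fluorescence range over baseline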
HEK293 MPD ctr 2-1 = nonspecific membrane potential effects, parental HEK293, confirmation, counter-screen for TRPC6 inhibitor project, cell-based, second counter screen; parental HEK293 membrane potential dye fluorescence; maximal acetylcholine challenge after compound addition; 920 tested, 31% active; signal change vs control, % at 10 µM; shares compounds with TRPC6 inh;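 active = membrane potential signal moving either way by over 3 SD of the maximum-effect control, in both duplicate plates, meaning non-specific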
HEK293 MPD ctr-1 = membrane potential modulation in parental HEK293, confirmation, counter-screen for TRPC6 inhibitor project, cell-based. shares compounds with TRPC6 inh. parental HEK293 membrane potential dye fluorescence. membrane potential signal change, % at 10 µM. 920 tested, 60% active. AID 2780, 2010;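 active = membrane potential signal shifting up or down by more than 3 SD of buffer-only wells, on both duplicate plates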
HEK293 MPD ctr-2 = parental HEK293 membrane potential modulation, confirmation, counter-screen for TRPC6 modulator project, cell-based; shares compounds with TRPC6 inh; membrane potential dye fluorescence; membrane potential signal change, % at 10 µM; 2,400 tested, 51% active; AID 488924, 2010;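 active = membrane potential signal moves up or down beyond 5 SD from buffer-only wells, on both duplicate plates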
HEK293 MPD ctr 2-2 = second check of TRPC6 modulator effects in parental HEK293 cells. inhibition, % at 10 µM. 2,400 tested, 14% active. shares compounds with TRPC6 inh. membrane potential dye fluorescence; after compound, maximal acetylcholine stimulation;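 active = membrane potential signal drops by more than 5 SD from the mean control signal, in both duplicate plates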;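 note: plate controls were acetylcholine ECmax control wells for no effect and buffer only wells for full effect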
TRPC4 ctr mod = TRPC4 modulation by TRPC6 hit compounds, confirmation, selectivity assay for TRPC6 modulator project, cell-based, HEK293 TRPC4/mu-opioid, membrane potential dye, mouse. percent change from control (negative = decrease, positive = increase), % at 10 µM. 2,400 tested, 69% active. shares compounds with TRPC6 inh. membrane potential fluorescence. AID 488927, 2010;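 active = membrane potential signal moved up or down beyond 5 SD of buffer control wells, in both duplicate plates, actives on both sides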;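 note: plate controls were assay buffer wells for no effect and DAMGO maximal-effect wells for full effect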
TRPC4/MOR inh 2 = second selectivity test of TRPC6 modulators against mouse TRPC4 | shares compounds with TRPC6 inh | HEK293 TRPC4/mu-opioid, membrane potential dye fluorescence; stimulated with maximal-effect DAMGO | inhibition, % at 10 µM | 2,400 tested, 55% active;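 active = drop in membrane potential signal beyond 5 SD of the control wells in both duplicate plates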;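 note: TRPC4 counter screen for TRPC6 hits run under conditions tuned for TRPC6 not TRPC4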
TRPC6 inh conf = mouse TRPC6 channel inhibitors, confirmation, HEK293 cells, membrane potential dye, duplicate; 3,300 tested, 43% active; ACh-evoked depolarization; inhibition, % at 10 µM; shares compounds with TRPC6 inh;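 active = fluorescence ratio falls more than 5 SD below the full-stimulation control mean, in both duplicate runs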;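 note: integrated fluorescence ratio of peak minus minimum over baseline after agonist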
TRPC6 act confirm = mouse TRPC6 channel activators, confirmation, HEK293 cells, membrane potential dye, duplicate; shares compounds with TRPC6 inh; HEK293-TRPC6 membrane potential dye fluorescence, FDSS; activation, % at 10 µM; 2,800 tested, 11% active; AID 488961, 2010;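 active = ratio signal rise beyond 5 SD above unstimulated control wells' mean, seen in both duplicate runs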;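 note: plate controls were buffer EC0 wells for no effect and acetylcholine ECmax response for full effect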
* = called active by the depositor; i = inactive; / = no result given.

SMILES | TRPC6 activator | TRPC6 inh | TRPC4 block | TRPC4 potent | TRPC4 agonist | HEK293 MPD ctr-2 | HEK293 MPD ctr 2-2 | TRPC4 ctr mod | TRPC4/MOR inh 2 | TRPC6 inh conf | TRPC6 act confirm | others
Cc1ccc(NC(=O)CSc2nc3ccccc3c(=O)n2CCCN2CCCCC2)cc1C | i | -7.9* | i | i | i | / | / | / | / | i | i | TRPC4 spec 2=33%*;TRPC4 spec=5.6%*;HEK293 MPD ctr 2-1=219%*;HEK293 MPD ctr-1=9.0%*
Cc1ccc2c(ccn3cc4c(c(=O)n(C)c(=O)n4C)c23)c1 | i | -7.2* | i | i | i | / | / | / | / | i | i | TRPC4 spec 2=i;TRPC4 spec=-25%*;HEK293 MPD ctr 2-1=i;HEK293 MPD ctr-1=-325%*
COCCCn1c(=NC(C)=O)c(C#N)cc2c(=O)n3cccc(C)c3nc21 | i | -6* | i | i | i | -140%* | i | -42%* | 28%* | i | i
CC(Oc1ccc2c3c(c(=O)oc2c1)CCC3)C(=O)NCc1ccccn1 (stereo not drawn) | i | i | i | i | i | / | / | / | / | / | /
CC[n+]1c(/C=C/c2ccc(OC(C)=O)c(OC)c2)ccc2ccccc21 | i | -7.6* | i | i | i | -264%* | 124%* | -45%* | 70%* | 77%* | i
Cn1c(=O)c2c(nc(SCCN3CCCCC3)n2Cc2ccccc2)n(C)c1=O | i | -9.2* | i | 33* | i | / | / | / | / | i | i | TRPC4 spec 2=42%*;TRPC4 spec=22%*;HEK293 MPD ctr 2-1=i;HEK293 MPD ctr-1=-392%*
Cc1ccc(C)c(CS(=O)(=O)c2cn(CC(=O)N3CCCCC3)c3ccccc23)c1 | 12* | i | i | i | i | i | i | i | i | / | 44%*
O=C(c1ccc2c(=O)n3c(nc2c1)CCCCC3)N1CCN(C(c2ccccc2)c2ccccc2)CC1 | i | -11* | i | i | i | / | / | / | / | i | i | TRPC4 spec 2=i;TRPC4 spec=-9.3%*;HEK293 MPD ctr 2-1=i;HEK293 MPD ctr-1=i
COc1ccc(CCNC(=O)C(=O)NCC2CCCN2S(=O)(=O)c2cc(C)ccc2C)cc1 (stereo not drawn) | i | i | i | i | i | / | / | / | / | / | /
COc1ccc(S(=O)(=O)N2CCC(N3CCN(Cc4ccccc4)CC3)CC2)cc1 | i | -5.3* | i | i | i | 134%* | i | 18%* | 32%* | 44%* | /
COc1ccc(CCN2C(=O)CC(NNc3ccc([N+](=O)[O-])cc3)C2=O)cc1OC (stereo not drawn) | i | i | i | i | i | / | / | / | / | / | /
O=C1NC(Cc2c[nH]c3ccccc23)C(=O)N1Cc1ccc(CN2C(=O)NC(Cc3c[nH]c4ccccc34)C2=O)cc1 (stereo not drawn) | i | -5.3* | i | i | i | i | i | i | i | i | i
CC[N+](C)(CC)CCC(c1ccccc1)C1CCCCC1 (stereo not drawn) | i | -9.6* | i | i | i | / | / | / | / | 81%* | i | TRPC4 spec 2=i;TRPC4 spec=i;HEK293 MPD ctr 2-1=-16%*;HEK293 MPD ctr-1=i
CCN(CC)CCC/C(=N\O)C(O)(c1ccccc1)c1ccccc1 | i | -9.4* | i | i | i | / | / | / | / | 88%* | i | TRPC4 spec 2=i;TRPC4 spec=0.0%*;HEK293 MPD ctr 2-1=-37%*;HEK293 MPD ctr-1=i
CC(C)c1nnc(NC(=O)c2cccs2)s1 | i | i | i | i | i | / | / | / | / | / | /
Cc1ncc(CO)c(/C=N/NC(=O)c2cc3c(s2)CCCC3)c1O | i | i | i | i | i | / | / | / | / | / | /
CN(CCO)c1cc(NCCCN2CCC(Cc3ccccc3)CC2)c2nonc2c1[N+](=O)[O-] | i | i | i | i | i | / | / | / | / | / | /
COc1ccc(-c2nc(N)ncc2-c2csc(C)n2)c(O)c1OC | i | i | i | i | i | / | / | / | / | / | /
CN(C)c1ccc(C(=O)N/N=C/c2ccccn2)cc1 | i | -6.6* | i | i | i | -159%* | i | -28%* | 36%* | i | i
Cc1ccc(C)c(OC(=O)c2cccnc2Cl)c1C | i | -6.2* | i | i | i | i | i | i | i | i | i
NC(=O)C[n+]1cccc(C(=O)Nc2ccccc2)c1 | i | i | i | i | i | / | / | / | / | / | /
N=C1/C(=C\c2coc3ccccc3c2=O)C(=O)N=C2SC=CN12 | 26* | -8* | i | i | i | 640%* | 118%* | 119%* | 77%* | i | 107%*
